A selection: hits, their analogues and other compounds. The true share with any hit is near 1.4%.
Env fusion inh = inhibitors of HIV-1 Env-driven cell-cell fusion, primary screen, HeLa-JRFL effector, CEM21 target cells, luciferase | inhibition, % at 12.3 µM | AID 651610, 2012 | 1.1% of 360,000 active;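 active = mean replicate inhibition score of at least 50 and every replicate individually at or above 50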;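 note: 0% = plate neutral controls and 100% = maraviroc near 300 nM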
GSK3A inh = blockers of GSK3A enzyme activity – biochemical, luminescence, cell-free homogeneous, HTS, primary screen. GSK-3 alpha kinase, ADP-Glo luminescence, 60 min. 0.1% of 320,000 active. Glycogen synthase kinase-3 alpha (Homo sapiens), P49840. inhibition, % at 10 µM. AID 2650, 2010;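 active = more than half of replicates show inhibition above 20%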;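 note: GST-tagged GSK-3 alpha with peptide substrate and 25 µM ATP; 0% = DMSO neutral wells and 100% = GW8510 positive control wells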
GSIS activator = GLuc luminescence reporter in INS-1E cells, primary screen for activators of glucose-dependent secretion of insulin; INS-1E GLuc reporter insulin secretion, 2-3 h; activation, % at 16.6 µM; 0.61% of 370,000 active; AID 743287, 2014;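 active = lowest replicate activation of at least 40%, so every replicate reaches that level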;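 note: 0% = median of neutral control wells and 100% = median of IBMX positive control wells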
CDK5 p35 inh = inhibitors of human CDK5/p35 kinase, primary screen, biochemical, single concentration; Recombinant CDK5/p35, ADP-Glo luminescence, 60 min; inhibition, % at 10 µM; 0.01% of 330,000 active;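 active = highest replicate inhibition of at least 50% and at least 75% of replicates reaching 50%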;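 note: plate controls were DMSO neutral control for no effect and GW8510 at 10 µM for full effect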
GSK3B inh = human GSK3beta kinase inhibitors, primary screen, biochemical, cell-free homogeneous, HTS | GST-GSK3beta kinase, ADP-Glo luminescence, 60 min; hits give low values | activity score (negative = inhibition), % at 10 µM | 0.038% of 300,000 active;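 active = more than half of replicate wells score below -50%, meaning over 50% inhibition versus plate controls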;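 note: 0% = median DMSO wells and -100% = median GW8510 positive control wells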
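Test system – GST-tagged human GSK3beta kinase, cell-free · Incubation – 60 min enzyme reaction, room temperature · Signal – ADP-Glo luminescence · Also added – peptide substrate and ATP at 25 µM · Controls – DMSO neutral wells and GW8510 at 20 µM as positive · Buffer or medium – Tris/MgCl2 kinase buffer · Measure – Luminescence-derived activity versus plate DMSO and GW8510 wells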
STK33 inh = inhibitors of purified STK33 kinase, primary screen, biochemical, ADP-Glo luminescence, homogeneous, cell-free; Serine/threonine-protein kinase 33 (Homo sapiens), Q9BYT3; MBP phosphorylation; inhibition, % at 10 µM; 0.073% of 320,000 active; AID 2661, 2010;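 active = inhibition at or above 25%, using the most active replicate where run in duplicate; inactive = inhibition below 25%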
Target sequence (Q9BYT3 whole entry, looked up): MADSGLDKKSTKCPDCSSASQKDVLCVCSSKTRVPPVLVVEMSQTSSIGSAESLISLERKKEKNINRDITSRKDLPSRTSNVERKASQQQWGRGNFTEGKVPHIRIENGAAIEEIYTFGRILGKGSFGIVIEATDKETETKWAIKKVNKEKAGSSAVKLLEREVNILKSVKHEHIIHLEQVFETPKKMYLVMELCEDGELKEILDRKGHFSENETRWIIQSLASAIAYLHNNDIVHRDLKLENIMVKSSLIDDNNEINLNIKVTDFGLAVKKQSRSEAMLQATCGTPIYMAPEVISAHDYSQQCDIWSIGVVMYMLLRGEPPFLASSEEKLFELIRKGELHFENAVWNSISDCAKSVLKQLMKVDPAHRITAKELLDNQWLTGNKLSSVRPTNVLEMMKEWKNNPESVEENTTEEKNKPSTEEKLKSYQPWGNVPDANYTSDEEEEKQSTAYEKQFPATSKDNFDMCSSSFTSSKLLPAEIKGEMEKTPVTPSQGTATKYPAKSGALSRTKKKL
Numbers without * were called inactive; . = not tested or not shown; [ ] = remark or other dose.

SMILES | Env fusion inh | GSK3A inh | GSIS activator | CDK5 p35 inh | GSK3B inh | STK33 inh
Cc1cccc(N2C(=O)N3[C@H](c4ccc(F)cc4)[C@@H]4C(=O)N(C5CCCCC5)C(=O)[C@@H]4[C@]3(Cc3ccc(Cl)cc3)C2=O)c1 | 91.1* | 1.5 | 1.1 | 1.2 | -0.1 | 0.4
Oc1ccc(C[C@H]2CNC(=S)N2CC2CCCN2C[C@H](Cc2ccc(O)cc2)N2C[C@H](Cc3ccc(O)cc3)N(CC3CCCCC3)C2=S)cc1 (some centres not stated) | 91.0* | . | -37.5 | 0.0 | . | .
COC(=O)Cc1ccc(NC(=O)c2ccc(C(C)(C)C)cc2)cc1 | 58.9* | -1.0 | -12.6 | 0.5 | 3.4 | -0.9
CCCOc1ccc(C(=O)NC2CCSc3ccccc32)cc1 (configuration not stated) | -13.1 | -0.5 | -6.3 | 0.0 | -4.5 | -0.7
CCC(=O)OCCNc1cc(Sc2nccn2C)c2nonc2c1[N+](=O)[O-] | -183.7 | 1.8 | 111.4* | 0.2 | -1.2 | 6.2
COc1ccc(/C=N/Nc2nc(-c3ccc(Cl)cc3)cc(C(F)(F)F)n2)c(OC)c1 | 15.9 | 1.9 | 76.0* | -1.0 | -2.2 | 0.9
CCc1cc2c(NCc3ccco3)ncnc2s1 | 79.6* | 0.7 | . | 1.6 | -2.6 | -0.7
CNC[C@@H](Cc1ccccc1)NC[C@@H](CC1CCCCC1)NCCCc1ccccc1 | 103.5* | 10.0 | 88.9* | -2.7 | -17.2 | 0.9
Fc1ccc(C(c2nnnn2C2CCCC2)N2CCc3ccccc32)cc1 (configuration not stated) | -70.9 | -0.6 | . | 0.3 | 0.0 | 0.4
Cc1ccccc1S(=O)(=O)NCC[C@H]1CC[C@H](NC(=O)C2CCOCC2)[C@@H](CO)O1 | -1.7[16.7 µM] | . | 6.1 | . | . | .
O=C(Nc1cccc2ccccc12)c1ccc(F)cc1 | -18.8 | 0.1 | 8.2 | -0.2 | 3.0 | -0.2
CN(CC(=O)Nc1ccc(F)cc1)C(=O)c1cccc(S(=O)(=O)N2CCN(c3ccc(F)cc3)CC2)c1 | 55.2* | -2.9 | -26.7 | 1.2 | 1.4 | -1.3
C[C@@H]1CCCCO[C@H](CN(C)C(=O)c2ccccc2)[C@@H](C)CN([C@H](C)CO)C(=O)c2cc(NC(=O)Nc3ccc4c(c3)OCO4)ccc2O1 | -13.5[16.7 µM] | . | 10.0 | . | . | .
O=[N+]([O-])c1cccnc1S(=O)(=O)c1ccccc1 | 37.7 | 1.3 | 129.5* | -0.2 | -2.6 | 3.6
CCc1nc(N)nc(N)c1-c1ccc(Cl)c(N=[N+]=[N-])c1 | 43.7 | . | 49.8* | 1.3 | . | .
CCS(=O)(=O)c1ncc(Cl)c(C(=O)Nc2ccc(S(=O)(=O)N3CCCC(C)C3)cc2)n1 (configuration not stated) | 56.9* | . | 11.6 | -1.4 | 0.5 | -1.3
COC(=O)C[C@@H]1CC[C@@H]2[C@H](COc3ccc(NC(=O)Nc4cccc(Cl)c4)cc3C(=O)N2C)O1 | 40.2[16.7 µM] | . | -18.4 | . | . | .
Cc1cccc(Nc2nc(N)nc(N)c2N=O)c1 | -29.7 | . | 19.4 | 1.4 | . | .
Cc1ccc(OCC(O)CNC(C)c2ccccc2)cc1C (configuration not stated) | 59.6* | -15.6 | . | -0.4 | -2.2 | -0.1
CC(C)(C)N(Cc1ccccc1)C(=O)c1cccs1 | -13.1 | 1.6 | . | 0.2 | -4.3 | -1.8
COc1ccc2c3c(n(C)c2c1)[C@H](CO)NCC31CCN(S(=O)(=O)c2ccc(C)cc2)CC1 | . | . | 2.9 | . | . | .
CC(C)NC(=O)Nc1ccc2c(c1)C(=O)N([C@H](C)CO)C[C@@H](C)[C@@H](CN(C)S(=O)(=O)c1ccccc1)OCCCC[C@H](C)O2 | -11.0[16.7 µM] | . | -0.1 | . | . | .
CNC(=O)C[C@H]1CC[C@@H]2[C@@H](COc3ccc(NC(=O)c4cc(F)cc(F)c4)cc3C(=O)N2C)O1 | 2.0[16.7 µM] | . | -0.5 | . | . | .
O=C(C[C@@H]1C=C[C@@H](NC(=O)c2ccncc2)[C@H](CO)O1)NCc1ccncn1 | . | . | 1.4 | . | . | .
Cc1ccc(N2C(=O)N3[C@H](c4ccc(Cl)cc4)[C@@H]4C(=O)N(C5CCCCC5)C(=O)[C@@H]4[C@]3(Cc3ccccc3)C2=O)cc1 | 42.8 | 0.1 | 28.4 | -0.9 | 2.7 | -0.3
SMILES | Env fusion inh | GSK3A inh | GSIS activator | CDK5 p35 inh | GSK3B inh | STK33 inh
Cc1cc(C)c2c(c1)N[C@H](c1cccs1)[C@@H]1CCO[C@H]21 | -1.6 | -2.4 | . | -2.7 | -15.2 | -1.2
Cc1[nH]nc(C(F)(F)F)c1N=NN1CCOCC1 | 23.8 | . | 148.2* | -0.5 | . | .
O=C(c1ccc2c3c(cccc13)CC2)C1CCCN(C(=O)c2ccc(=O)[nH]c2)C1 (configuration not stated) | 21.4 | 0.0 | -5.3 | -1.7 | 3.8 | 1.1
Cc1nn(-c2ccccc2Cl)c(Cl)c1/C=C(\C#N)C(N)=O | 25.2 | -1.0 | 63.7* | -0.6 | -1.6 | -0.7
Cc1cc(NC(=O)CSc2nnc(-c3ccc(O)cc3)o2)no1 | -2.4 | 2.5 | -11.4 | -1.5 | 1.0 | 0.2
CCCCCCCCCCOC(=O)Cn1c(COc2ccccc2)[n+](C)c2ccccc21 | 44.2 | 23.1 | 127.4* | 0.7 | -18.9 | 11.0
CC1(C(=O)NS(=O)(=O)c2cccs2)CCN1C(=O)C1(c2ccccc2)CCCC1 (configuration not stated) | -10.1 | . | -3.7 | . | . | .
CC(=O)Nc1ccc2c(c1)CC(=O)N(C)C[C@H](C)[C@@H](CN(C)C(C)=O)O2 | . | . | -8.3 | . | . | .
CNC[C@@H](CC1CCCCC1)NC[C@H](CC(C)C)NCCc1cccc(C(F)(F)F)c1 | 93.5* | 7.2 | 480.2* | 0.1 | -13.1 | 0.8
CC1=CN2C(=N)/C(=C/c3cn(CCCOc4ccccc4C)c4ccccc34)C(=O)N=C2S1 | 1.3 | -1.0 | 47.2* | 0.6 | -1.5 | 2.4
CCN(CC)S(=O)(=O)c1cc(NC(=O)C(=O)c2c(-c3ccccc3)cc3ccccn23)ccc1C | 77.3* | 0.2 | . | -0.4 | -0.7 | 0.9
Cn1c(SCc2ccc(Cl)cc2Cl)nc(C(F)(F)F)cc1=O | -14.2 | . | 64.7* | -0.4 | 4.3 | -3.5
COc1cc2c(cc1OC)-c1cc(N3CCc4ccccc43)nc(=O)n1CC2 | 11.5 | -0.2 | 42.8* | 1.1 | 3.2 | 2.2
O=C(C[C@H]1CC[C@@H]2[C@H](COC[C@H](O)CN2S(=O)(=O)c2ccccc2)O1)N1CCc2ccccc2C1 | . | . | 14.9 | . | . | .
Cc1ccc(/C=N/n2c(-c3cccnc3)n[nH]c2=S)s1 | -11.4 | 6.5 | 40.5* | -0.1 | 10.1 | -0.5
C[C@H]1CCCCO[C@@H](CN(C)Cc2ccc3c(c2)OCO3)[C@@H](C)CN([C@@H](C)CO)C(=O)c2cc(NC(=O)Nc3ccccc3)ccc2O1 | 60.0*[16.7 µM] | . | -29.1 | . | . | .
C[C@@H]1CCCCO[C@@H](CN(C)Cc2ccc(C(F)(F)F)cc2)[C@H](C)CN([C@@H](C)CO)C(=O)c2cc(NC(=O)Nc3ccc(C(F)(F)F)cc3)ccc2O1 | 58.9*[16.7 µM] | . | 23.2 | . | . | .
CCCCc1c(-c2ccccc2OC)ncn1Cc1ccc(Cl)cc1Cl | 12.3 | . | . | . | . | .
CN(C)CC(=O)N[C@@H]1CC[C@H](CCNC(=O)C2CC2)O[C@H]1CO | . | . | 2.4 | . | . | .
Cc1ccccc1NC(=O)COC(=O)c1ccc(S(C)(=O)=O)c([N+](=O)[O-])c1 | 18.2 | -0.2 | 4.6 | -2.0 | -0.5 | -0.5
CCN(C[C@H]1N[C@@](C)(C(=O)OC)[C@H]2C(=O)N(Cc3ccccc3)C(=O)[C@@H]12)C(=O)Nc1ccc(C)cc1 | 78.6* | -1.1 | -18.0 | 4.3 | . | 0.5

Screens as filed in PubChem BioAssay.
